Compound activity from PubChem BioAssay.
Sampled rows, rich in hits. Any-hit rate of the full collection: about 4%.
TAAR1 antagonist: antagonists of human TAAR1; Q96RJ0; CHO RD-HGA16 TAAR1, Fluo-8 calcium fluorescence, antagonist; inhibition, % at 3 µM; 360,000 tested, 1.5% active; AID 624466;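 active means inhibition above a per-plate cutoff, the mean inhibition of test compounds on that plate plus 3 SD, cut at about 49% in these data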;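 further: 0% = DMSO plus EC80 beta-PEA response and 100% = DMSO alone without agonist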
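Test system – hTAAR1-expressing CHO RD-HGA16 cells, Gα16-coupled · Also added – β-PEA at EC80 concentration, post-compound challenge · Compound – 3 µM, single point · Incubation – dye loading 75 min at 37 °C, then 30 min room temperature · Measured by – Fluo-8 intracellular calcium dye fluorescence, real-time kinetic reads · Benchmarks – vehicle and agonist controls · Replicates – singlicate, one well per test compound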
OX1R antag-1: antagonists of human orexin 1 receptor; 330,000 tested, 0.43% active; AID 434989; O43613; inhibition, % at 5 µM; CHO/OX1R cells, Fluo-8 calcium fluorescence, orexin A;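 active means inhibition above its plate's threshold, mean inhibition of all tested compounds on the plate plus 3 SD, cut at about 37% in these data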;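 further: 0% = orexin A challenge wells and 100% = SB-334867-A antagonist wells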
Target sequence (O43613 whole entry, looked up): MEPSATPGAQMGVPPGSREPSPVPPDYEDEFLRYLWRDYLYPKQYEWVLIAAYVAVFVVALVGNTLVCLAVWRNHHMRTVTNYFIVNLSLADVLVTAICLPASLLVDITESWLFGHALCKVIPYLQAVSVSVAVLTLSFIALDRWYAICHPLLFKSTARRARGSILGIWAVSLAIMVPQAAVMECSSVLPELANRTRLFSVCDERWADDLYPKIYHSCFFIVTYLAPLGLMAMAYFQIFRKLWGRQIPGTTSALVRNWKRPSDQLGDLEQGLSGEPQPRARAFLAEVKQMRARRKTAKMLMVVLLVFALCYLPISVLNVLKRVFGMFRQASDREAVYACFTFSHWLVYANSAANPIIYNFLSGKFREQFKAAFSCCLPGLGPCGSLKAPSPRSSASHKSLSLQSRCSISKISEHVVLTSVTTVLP
CHO parental Ca: counter-screen: ATP calcium response change in parental CHO cells. parental CHO-K1, ATP-induced calcium, Fluo-8 fluorescence. inhibition, % at 5.6 µM. 330,000 tested, 0.63% active. AID 463079;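 active means inhibition above that plate's mean sample inhibition plus 3 SD, cut at about 26% in these data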;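 further: 0% = ATP-challenged DMSO wells and 100% = DMSO wells without ATP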
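Test system: untransfected parental CHO cell line; also added: ATP stimulus; dosing: 5.6 µM, single dose; signal: calcium-sensitive Fluo-8 fluorescence; measure: percent inhibition of ATP-evoked calcium rise, normalized to controls; benchmarks: low control ATP plus DMSO, high control DMSO only; replication: one well per compound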
OX1R antag-2: OX1R (human) antagonism. O43613. OX1R-expressing cells, FRET antagonist read-out. inhibition, % at 6.6 µM. 330,000 tested, 1.8% active. AID 485270; in the data active means inhibition mostly above about 38%, no sharp cut-off; inactive means mostly below about 40%;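 further: 0% = agonist challenge alone and 100% = reference antagonist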
TAAR1 agonist: human TAAR1 agonism | Q96RJ0 | CHO RD-HGA16 TAAR1, Fluo-8 calcium fluorescence; vehicle wells 0%, saturating PEA agonist 100% | activation, % at 3 µM | 360,000 tested, 0.99% active | AID 624467;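 active means activation above the mean activation of all test compounds in the run plus 3 SD, cut at about 38% in these data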
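Test system: RD-HGA16 (CHO) cells co-expressing Gα16 and hTAAR1 | Doses: Single dose, 3 µM | Schedule: 17-24 h seeding, 75 min 37 °C dye, 30 min RT | Evaluation: % activation from peak over basal fluorescence ratio, DMSO-to-PEA scaled | Technique: Kinetic Fluo-8 calcium fluorescence | Benchmarks: Low control DMSO, high control PEA (EC100)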
Active calls of the source: *; . = not tested or not shown.

SMILES | TAAR1 antagonist | OX1R antag-1 | CHO parental Ca | OX1R antag-2 | TAAR1 agonist
CC(C)(C)c1ccc(S(=O)(=O)N2CCN(C(=O)C(=O)c3cccc(C(F)(F)F)c3)CC2)cc1 | 7 | . | . | . | -1
O=C1NC[C@@H](CCCCN2CCN(CCc3ccccc3)C(=O)C2=O)N(Cc2ccccc2)C1=O | 6 | . | . | . | 1
CC(=O)Nc1ccc(Oc2ccc([N+](=O)[O-])cc2Cl)cc1 | 10 | 0 | -8 | 10 | 9
Cc1cc(F)ccc1S(=O)(=O)N1CCCOC1CNC(=O)C(=O)NCCc1c[nH]c2ccccc12 (stereo not given) | 33 | -11 | -21 | 22 | 18
COc1ccc(CCC(=O)OCC(=O)c2c(N)n(CC(C)C)c(=O)n(C)c2=O)cc1 | 29 | 24 | 44* | 41 | 8
O=C(CSc1nnnn1-c1cccc2c1CCCC2)N1CCCCC1 | 8 | -12 | -13 | 14 | 45*
CSc1cccc(CN2CCC(n3nccc3NC(=O)C3CC3)CC2)c1 | -26 | -18 | -13 | 21 | 0
C=CCn1c(CSCc2ccc(C)cc2)nnc1SCC(=O)NCc1ccccc1 | 50* | -2 | -8 | 4 | 18
O=C(Nc1cccc(C(F)(F)F)c1)C1CCN(S(=O)(=O)c2ccc(N3CCCC3=O)cc2)CC1 | 35 | 48* | 73* | 30 | 9
COc1cc(/C=C2\CC/C(=C\c3cc(OC)c(O)c(OC)c3)C2=O)cc(OC)c1O | 14 | 13 | -21 | 90* | 3
c1ccc(COc2ccc(-c3cc4nc(NCCCn5ccnc5)ccn4n3)cc2)cc1 | 53* | . | . | . | 15
O=C(COC(=O)c1ccccc1OCc1ccccc1Cl)NCC1CCCO1 (stereo not given) | 10 | -22 | -27 | 8 | 9
CC(=O)Nc1ccc(CNc2nc(NCc3cccs3)nc3ccsc23)cc1 | 49* | . | . | . | 36
Cc1cccn2c(=O)c3cc(C(=O)NCC4CCCO4)c(=N)n(CCc4ccccc4)c3nc12 (stereo not given) | 2 | -26 | -4 | 51* | -4
O=C(CSc1nn(-c2ccc(Cl)cc2)c(=S)s1)NCC1CCCO1 (stereo not given) | -9 | -33 | 10 | 7 | 2
CCN(CC)c1ccc(S(=O)(=O)Nc2cc(Cl)ccc2Cl)cc1NC(=S)NC(=O)C1CCCC1 | 24 | -1 | -11 | 31 | -1
Cc1ccc2[nH]c3c(NCc4ccco4)ncnc3c2c1 | 23 | -6 | -6 | 50* | 14
CCOC(=O)CSc1ccc2ccccc2n1 | -15 | -16 | -7 | 9 | 1
CCc1ccccc1NNC(=O)c1snnc1C | -15 | -25 | -10 | 5 | 4
O=C(Nc1ccccc1C(=O)OCC(=O)N1CCc2ccccc2C1)c1ccco1 | 15 | 27 | -25 | 80* | 19
C=CCN(c1ccccc1)S(=O)(=O)c1cccc(C(=O)NCC(c2cccs2)N2CCOCC2)c1 (stereo not given) | -13 | 4 | -34 | 39* | 0
N#Cc1ccsc1NC(=O)COC(=O)c1cc2ccccc2cc1O | 15 | -8 | -14 | 41* | 12
CC(=O)Oc1ccc2c(c1)Oc1cc(OC(C)=O)ccc1C21OC(=O)c2ccccc21 | . | 106* | 101* | 60* | .
C=CCN(CC=C)S(=O)(=O)c1ccc(NC(=S)NC(=O)/C=C/c2ccc(C)cc2)cc1 | -7 | -7 | 36* | 16 | 1
O=C(O)Cn1c(=O)c2c3c(sc2n(Cc2ccc(F)cc2)c1=O)CCCC3 | 16 | -18 | 1 | 9 | 2
SMILES | TAAR1 antagonist | OX1R antag-1 | CHO parental Ca | OX1R antag-2 | TAAR1 agonist
C[C@H]1CN(c2ccc(N3CCN(C(=O)OC(C)(C)C)C[C@@H]3C)cc2C#N)CCN1Cc1ccccc1 | 9 | . | . | . | -1
Cn1c(N)c(C(=O)COC(=O)c2ccc(OC(F)F)cc2)c(=O)n(C)c1=O | 1 | -5 | -7 | -6 | 8
Cn1c(=O)c2[nH]c(COc3ccc(C(C)(C)C)cc3)nc2n(C)c1=O | . | 46* | 54* | 36 | .
Cc1ccccc1N(C(=O)Cn1nnc(-c2cccs2)n1)C(C(=O)NCCC(C)C)c1ccco1 (stereo not given) | 14 | -16 | -24 | 17 | 12
CCOc1ccccc1-c1ccc(C(=O)NCc2ccc(Cl)cc2)o1 | 35 | . | . | . | 2
Cc1cc(Br)ccc1OCC(=O)N(Cc1nc(-c2ccccc2)no1)C(C)C | -10 | 37 | -18 | 56* | 0
